Hits are enriched below; roughly 6.1% of the tested compounds scored in any of these assays.
WT yeast gro inh – growth inhibition of WT yeast, mitochondrial fusion screen | mitochondrial fusion phenotypic screen, WT strain | inhibition, % at 10 µM | actives 2.1% (n = 190,000); in the data active = inhibition above about 58%; tested in S. cerevisiae
RAM inhibit – blocks the yeast RAM network; AID 868; actives 1.8% (n = 190,000); S. cerevisiae dse1pr::URA3 reporter, 5-FOA growth OD615, 2 d; analog-sensitive cbk1-as2 kinase mutant strain; inhibition, % at 50 µM;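 active = inhibition above a set limit, 3 SD over mean compound inhibition, cut at about 8.4% in these data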;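 note: 0% = DMSO-only wells with no growth and 100% = 10 µM 1-NA-PP1 full growth; inhibition rescues growth on 5-FOA so higher OD means more RAM inhibition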
Measles CPE – protection of cells from measles virus; Measles virus-infected cells, CPE protection, absorbance; protection (pct of control), % at 4 µM; actives 1.5% (n = 140,000); in the data active = protection mostly above about 24%, no sharp cut-off; inactive = mostly below about 26%
Yeast growth inh – chemicals that inhibit yeast BB579 growth in restrictive medium (lifespan-shortening candidates); S. cerevisiae BB579 growth, OD615, 48 h; inhibition, % at 10 µM; actives 0.51% (n = 140,000); AID 804;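 active = inhibition above a set limit, 3 SD over the mean compound inhibition, cut at about 44% in these data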
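System: Saccharomyces cerevisiae DeaD strain BB579, replicative lifespan model yeast | Buffer or medium: Restrictive glucose-based CSMM-D medium | Times: 4 h preincubation and 48 h exposure at 30 °C | Detection: OD615 turbidity measurement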
DAT uptake mod – changed human dopamine transporter uptake under cocaine IC80; Q01959; LLC-PK1 hDAT cells, [14C]-dopamine uptake with cocaine IC80; actives deviate in either direction; B-score at 10 µM; actives 1.3% (n = 110,000);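 active = Z score or B-score, a plate-position-corrected score, falls beyond the plate's 99.7% confidence bounds, in either direction; inactive = both scores lie inside the 99.7% bounds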;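 note: scored against the spread of the other compound wells on the same plate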
Target sequence (Q01959 whole entry, looked up): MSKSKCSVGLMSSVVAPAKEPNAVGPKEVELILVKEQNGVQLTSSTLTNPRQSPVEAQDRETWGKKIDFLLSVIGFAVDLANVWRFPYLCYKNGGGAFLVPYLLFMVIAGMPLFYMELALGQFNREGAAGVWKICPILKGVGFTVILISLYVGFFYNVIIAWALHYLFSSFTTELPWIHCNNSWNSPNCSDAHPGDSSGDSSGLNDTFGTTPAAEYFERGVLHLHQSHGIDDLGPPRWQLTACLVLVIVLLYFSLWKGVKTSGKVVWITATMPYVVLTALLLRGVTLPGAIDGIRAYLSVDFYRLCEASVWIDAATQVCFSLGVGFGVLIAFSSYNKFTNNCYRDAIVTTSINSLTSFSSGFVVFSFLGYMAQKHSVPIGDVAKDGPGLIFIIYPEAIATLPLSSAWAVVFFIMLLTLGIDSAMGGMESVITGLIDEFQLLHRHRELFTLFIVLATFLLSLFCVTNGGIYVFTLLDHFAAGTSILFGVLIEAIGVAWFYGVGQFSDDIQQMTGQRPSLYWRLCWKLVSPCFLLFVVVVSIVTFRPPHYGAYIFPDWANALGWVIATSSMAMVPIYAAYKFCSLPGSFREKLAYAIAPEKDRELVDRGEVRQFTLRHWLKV
Yeast lifespan up – extends the lifespan of yeast | S. cerevisiae growth with nicotinamide, OD615; deaD strain in restrictive glucose medium | inhibition of the nicotinamide effect, % at 10 µM | actives 0.68% (n = 130,000) | AID 775;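 active = inhibition above a set limit, placed 3 SD over the median of all compounds, cut at about 26% in these data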;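 note: 0% = nicotinamide-treated wells and 100% = cells grown without nicotinamide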
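System: Modified budding yeast, DeaD strain | Buffer or medium: Restrictive glucose medium | Also added: 1.5 mM nicotinamide | Doses: 10 µM single point, 0.25% DMSO | Schedule: 48 h compound exposure at 30 °C, humidified | Detection: Absorbance at 615 nm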
* = called active by the depositor; · = no result given.

SMILES	WT yeast gro inh	RAM inhibit	Measles CPE	Yeast growth inh	DAT uptake mod	Yeast lifespan up
Cc1scc(C(=O)N2CCN(S(C)(=O)=O)CC2)c1-c1ccccc1	14.0	0.0	11.0	-46.5	-0.553	2.8
Cc1cc(C)nc(SCC(=O)Nc2ncc3c(n2)CC(C)(C)CC3=O)n1	9.2	0.0	11.9	-41.5	1.45	-9.4
CC1=NN(c2ccccc2)C(=O)C1C(=O)c1ccccc1 (stereo not given)	-9.8	-1.6	13.3	-31.9	·	27.6*
COc1ccc(C)cc1S(=O)(=O)Nc1ccc2c(c1)OCO2	-4.6	5.1	·	·	·	·
Cc1ccc(CC(=O)Nc2ccccc2N2CCOCC2)cc1C	7.4	7.2	2.3	-48.1	-1.33	1.0
OCC(O)/C=N/Nc1nc(N2CCCCC2)nc(N2CCCCC2)n1 (stereo not given)	14.8	3.0	·	·	·	·
CCN(CC)c1ccc(NC(=O)COC(=O)COc2ccccc2[N+](=O)[O-])cc1	-12.0	1.5	5.9	-33.8	·	17.5
COc1ccc(C)cc1NC(=O)C(OC(=O)c1cc(C)oc1C)c1ccccc1 (stereo not given)	17.4	11.3*	4.1	-12.5	·	4.5
FC(F)(F)c1nc(N2CCCC2)ncc1-c1nnnn1-c1ccc(Cl)cc1	58.9*	3.5	16.2	-21.6	-0.671	-5.1
CCN1/C(=C2\C(=O)N(C)C(=S)N2C)C=Cc2cc(C)ccc21	13.2	1.5	20.7	-11.3	·	10.0
CNC(=O)NC1CCCc2ccccc21 (stereo not given)	23.1	2.7	23.4*	-24.0	-0.0355	-15.9
O=C(Nc1nnc(-c2ccc3c(c2)CCCC3)o1)C1COc2ccccc2O1 (stereo not given)	69.3	0.5	0.8	-37.9	0.312	-6.2
CCCCn1c(SCC(=O)NC(C)CC)nc2ccc(N3CCOCC3)cc2c1=O (stereo not given)	8.1	3.2	15.7	-89.8	·	-12.1
Cc1ccc(S(=O)(=O)NCC(=O)OCC(=O)NCc2ccc(F)cc2)cc1	15.1	0.2	·	·	·	·
CNS(=O)(=O)c1ccc(C)cc1	-8.6	2.3	9.2	-10.6	-0.0541	-7.7
CCOC(=O)c1c(C)n(C)c2cc(-c3ccc(F)cc3)c(O)cc12	-7.3	2.5	7.3	-31.5	·	-6.2
COc1ccccc1C(=O)Nc1onc(C)c1C#N	7.6	1.5	·	·	·	·
Oc1ccc(CN2CCCCC2)c2cccnc12	-8.9	-1.2	4.0	45.0*	-0.243	·
CCOC(=O)c1c(C)[nH]c(C(=O)COC(=O)CCSc2ccccc2)c1C	6.5	9.5*	12.8	-48.6	·	5.3
Cc1ccccc1Cn1cnc2c(cnn2C(C)(C)C)c1=O	-3.7	-0.7	-0.2	-20.2	0.33	-12.6
Cc1ccc(S(=O)(=O)Nc2ccc(NC(=O)Nc3cccc(C(F)(F)F)c3)cc2)cc1	15.6	7.9	6.8	-32.2	·	-2.4
C[C@H](NC(=O)c1ccccc1)C(=O)Nc1nc(-c2ccccn2)cs1	10.1	0.3	·	·	·	·
O=C1C2CCCN2C(c2ccc(F)cc2)N1c1nccs1 (stereo not given)	-34.2	0.0	33.2*	25.2	0.000612	-4.9
COc1ccccc1NC(=O)CCSc1nnc(-c2ccncc2)o1	2.6	1.0	·	·	·	·
CCN1C(=O)CSc2ccc(C(=O)NCc3ccc(OC)cc3)cc21	-18.7	0.2	36.3*	-9.9	0.785	-6.9
SMILES	WT yeast gro inh	RAM inhibit	Measles CPE	Yeast growth inh	DAT uptake mod	Yeast lifespan up
CNc1nc(-c2ccccc2)nc(-c2ccccc2)c1C#N	-5.1	5.4	61.1*	-37.0	0.0959	-17.0
COC(=O)c1c(NC(=O)c2c(-c3ccccc3Cl)noc2C)sc2c1CCC2	74.9*	5.5	17.8	-57.4	·	-9.3
O=C(Nc1ccccc1Cl)NC1(C(=O)N2CCCC2)CCCCC1	-14.2	1.1	8.5	-10.3	-8.93*	·
O=C(CSc1nnnn1-c1ccccc1)NCc1cccs1	73.8*	0.7	28.3	-19.6	-0.586	-22.0
O=C(C1=C[C@H](c2coc3ccccc3c2=O)C[C@H](OCCCCO)O1)N1CCOCC1	4.0	0.6	·	·	-0.548	·
CC(C)CNC(=O)c1oc2ccccc2c1COc1ccccc1	63.0*	8.9*	10.2	-12.0	·	-2.1
S=C(NCc1ccccc1)NC1CCCc2ccccc21 (stereo not given)	71.6*	4.1	·	·	·	·
O=C(COC(=O)C1COc2ccccc2O1)NC(=O)Nc1ccc2c(c1)OCCO2 (stereo not given)	98.7*	3.4	13.8	-16.0	-0.626	-14.5

Assay outcomes as filed in PubChem BioAssay.
